Laboratory results published in ChEMBL document CHEMBL5230149, “Discovery of novel ketoxime ether derivatives with potent FXR agonistic activity, oral effectiveness and high liver/blood ratio” (Bioorg Med Chem, 2021).
The source made the active and inactive calls. The calls are words filed in the database; no cut-off is given here.

Key:
Bile acid receptor = biological target: T1, Bile acid receptor (Homo sapiens, UniProt Q96RI1); assay: Agonist activity at human FXR expressed in human Huh-7 cells co-transfected with FXRE-Luc reporter plasmid assessed as receptor transactivation incubated for 16 hrs by luciferase reporter gene assay; assay type: cell-based
T1 sequence (Q96RI1 whole entry): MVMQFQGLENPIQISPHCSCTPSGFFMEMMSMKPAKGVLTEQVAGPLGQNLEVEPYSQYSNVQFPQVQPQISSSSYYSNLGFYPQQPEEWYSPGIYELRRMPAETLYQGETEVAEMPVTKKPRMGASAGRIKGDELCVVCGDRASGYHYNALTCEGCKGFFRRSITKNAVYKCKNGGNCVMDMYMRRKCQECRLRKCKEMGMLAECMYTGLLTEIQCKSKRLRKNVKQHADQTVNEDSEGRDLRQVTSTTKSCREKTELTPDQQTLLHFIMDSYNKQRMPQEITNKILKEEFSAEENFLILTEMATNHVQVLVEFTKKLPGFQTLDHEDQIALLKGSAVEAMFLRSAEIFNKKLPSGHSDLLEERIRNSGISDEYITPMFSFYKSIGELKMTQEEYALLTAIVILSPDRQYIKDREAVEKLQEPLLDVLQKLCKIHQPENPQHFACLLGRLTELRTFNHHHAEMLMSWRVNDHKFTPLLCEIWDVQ

[1] = biological target: T2, Bile acid receptor (Mus musculus) (UniProt Q60641); assay: In vivo agonist activity at FXR in C57BL/6J mouse assessed as downregulation of CYP8B1 mRNA expression in liver at 10 mg/kg, po measured after 6 hrs by qRT-PCR analysis; assay type: functional, organism-based
T2 sequence (whole entry): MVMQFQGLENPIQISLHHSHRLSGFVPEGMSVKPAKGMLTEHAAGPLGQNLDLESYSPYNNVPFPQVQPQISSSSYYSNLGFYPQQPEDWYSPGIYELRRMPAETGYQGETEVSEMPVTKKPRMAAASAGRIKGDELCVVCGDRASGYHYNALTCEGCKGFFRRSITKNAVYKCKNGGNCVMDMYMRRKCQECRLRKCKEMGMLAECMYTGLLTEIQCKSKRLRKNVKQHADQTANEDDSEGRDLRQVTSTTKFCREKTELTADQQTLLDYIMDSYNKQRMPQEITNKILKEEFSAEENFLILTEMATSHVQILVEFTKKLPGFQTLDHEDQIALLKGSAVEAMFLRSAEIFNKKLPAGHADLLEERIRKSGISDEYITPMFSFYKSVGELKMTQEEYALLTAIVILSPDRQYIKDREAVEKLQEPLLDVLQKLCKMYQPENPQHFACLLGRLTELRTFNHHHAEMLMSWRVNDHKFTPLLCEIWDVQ
Summary of the method: (§1)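 Male C57BL/6J mice (7–8 weeks) were fasted 3 h, then dosed orally once in 0.25% CMC-Na (wt/vol) vehicle. Sacrificed 6 h post-dose; liver snap-frozen at -80 °C. TRIzol RNA extraction and qRT-PCR with GAPDH normalization (ΔΔCt). Results are fold over vehicle group (mean ± S.E.M, n = 6).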

[2] = Plasma concentration in ICR mouse at 15 mg/kg, po measured after 1.5 hrs by LC-MS/MS analysis; assay type: ADME, organism-based
Summary of the method: (§2)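 Overnight-fasted male ICR mice (n = 3 per time point) received single oral 15 mg/kg and were refed 2 h later. Blood and liver were taken at 1.5, 4 and 8 h. Serum (10 µL) was precipitated with 100 µL methanol/acetonitrile (1:1). Liver was homogenized in ten times its weight of the same solvent. Supernatants were diluted 1:1 in ACN/H₂O and analyzed by LC-MS/MS. The ratio is liver conc (ng/g) over plasma conc (ng/mL).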

[3] = Drug uptake in ICR mouse liver at 15 mg/kg, po measured after 4 hrs by LC-MS/MS analysis; assay type: ADME, organism-based; conditions: read-out: Drug uptake; summary of the method: as §2
[4] = Plasma concentration in ICR mouse at 15 mg/kg, po measured after 8 hrs by LC-MS/MS analysis; assay type: ADME, organism-based; summary of the method: as §2
[5] = biological target: T2, Bile acid receptor (Mus musculus); assay: Agonist activity at FXR in C57BL/6J mouse hepatocytes assessed as upregulation of BSEP mRNA expression at 0.4 to 10 uM incubated for 24 hrs by qRT-PCR analysis; assay type: cell-based; conditions: Hepatocyte, filed as agonist, dose 0.4-10 µM
Summary of the method: (§3)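 Hepatocytes isolated from overnight-fasted male C57BL/6J mice (8–12 weeks), allowed 4 h to adhere, then given vehicle (0.5% DMSO) or compound at 0.4, 2 and 10 μM for 24 h. TRIzol RNA extraction, then qRT-PCR with GAPDH normalization by ΔΔCt. Values are expressed as fold over vehicle (mean ± S.E.M, n = 3).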

[6] = biological target: T2, Bile acid receptor (Mus musculus); assay: In vivo agonist activity at FXR in C57BL/6J mouse assessed as downregulation of CYP7A1 mRNA expression in liver at 10 mg/kg, po measured after 6 hrs by qRT-PCR analysis; assay type: functional, organism-based; summary of the method: as §1
[7] = Drug uptake in ICR mouse liver at 15 mg/kg, po measured after 1.5 hrs by LC-MS/MS analysis; assay type: ADME, organism-based; conditions: read-out: Drug uptake; summary of the method: as §2
[8] = biological target: T2, Bile acid receptor (Mus musculus); assay: Agonist activity at FXR in C57BL/6J mouse hepatocytes assessed as upregulation of SHP mRNA expression incubated for 24 hrs by qRT-PCR analysis; assay type: cell-based; conditions: Hepatocyte, filed as agonist, dose 0.4-10 µM; summary of the method: as §3
[9] = Plasma concentration in ICR mouse at 15 mg/kg, po measured after 4 hrs by LC-MS/MS analysis; assay type: ADME, organism-based; summary of the method: as §2
[10] = biological target: T3, TGR5 (G-protein coupled bile acid receptor 1) (Homo sapiens, UniProt Q8TDU6); assay: Agonist activity at human TGR5 expressed in HEK293 cells co-transfected with CRE-Luc reporter plasmid assessed as receptor transactivation incubated for 5.5 hrs by luciferase reporter gene assay relative to OCA; assay type: cell-based; conditions: read-out: Efficacy
T3 sequence (Q8TDU6 whole entry): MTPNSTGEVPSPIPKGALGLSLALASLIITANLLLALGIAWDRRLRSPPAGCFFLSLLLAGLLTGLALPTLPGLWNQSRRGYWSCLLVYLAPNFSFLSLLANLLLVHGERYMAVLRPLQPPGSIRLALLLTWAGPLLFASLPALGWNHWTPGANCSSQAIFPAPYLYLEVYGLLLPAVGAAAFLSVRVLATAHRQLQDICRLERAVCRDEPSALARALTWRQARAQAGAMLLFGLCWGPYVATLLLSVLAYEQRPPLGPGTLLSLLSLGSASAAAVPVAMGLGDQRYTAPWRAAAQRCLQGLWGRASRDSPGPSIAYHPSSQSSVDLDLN

[11] = Drug uptake in ICR mouse liver at 15 mg/kg, po measured after 8 hrs by LC-MS/MS analysis; assay type: ADME, organism-based; conditions: read-out: Drug uptake; summary of the method: as §2
[12] = biological target: T4, G-protein coupled bile acid receptor 1 (Homo sapiens, UniProt Q8TDU6); assay: Agonist activity at human TGR5 expressed in HEK293 cells co-transfected with CRE-Luc reporter plasmid assessed as receptor transactivation incubated for 5.5 hrs by luciferase reporter gene assay; assay type: cell-based
T4 sequence (Q8TDU6 whole entry): T3 sequence (Q8TDU6 whole entry)

In the case of `C/C(=N\OCc1cccc(C(=O)O)c1)c1ccc(OCc2c(-c3ccccc3OC(F)(F)F)noc2C2CC2)cc1Cl`, the EC50 (Bile acid receptor) is reported as 108 nM.

Work on `C/C(=N\OCc1cccc(C(=O)O)c1)c1ccc(OCc2c(-c3c(Cl)cccc3Cl)noc2C2CC2)cc1Br` yielded an EC50 (Bile acid receptor) of 37.2 nM.

`C/C(=N\OCc1cccc(C(=O)O)c1)c1ccc(OCc2c(-c3c(Cl)cccc3Cl)noc2C2CC2)c(Cl)c1` gave an EC50 (Bile acid receptor) of 259 nM.

`C/C(=N\OCc1cccc(C(=O)O)c1)c1ccc(OCc2c(-c3c(Cl)cccc3Cl)noc2C2CC2)cc1Cl` gave an EC50 (Bile acid receptor) of 47.4 nM.

Compound `COc1cc(/C(C)=N/OCc2cc(C)cc(C(=O)O)c2)ccc1OCc1c(-c2ccccc2OC(F)(F)F)noc1C1CC1` has an EC50 (Bile acid receptor) of over 1850 nM.

With `C/C(=N\OCc1cc(C(=O)O)ccc1C#N)c1ccc(OCc2c(-c3ccccc3OC(F)(F)F)noc2C2CC2)c(F)c1` the EC50 (Bile acid receptor) was 347 nM.

`C/C(=N\OCc1cc(C)cc(C(=O)O)c1)c1ccc(OCc2c(-c3ccccc3OC(F)(F)F)noc2C2CC2)c(C)c1` gave an EC50 (Bile acid receptor) of 523 nM.

`C/C(=N\OCc1cncc(C(=O)O)c1)c1ccc(OCc2c(-c3ccccc3OC(F)(F)F)noc2C2CC2)c(C)c1` gave an EC50 (Bile acid receptor) of 1830 nM.

For `C/C(=N\OCc1cc(C)cc(C(=O)O)c1)c1ccc(OCc2c(-c3ccccc3OC(F)(F)F)noc2C2CC2)c(F)c1`, the EC50 (Bile acid receptor) was 1340 nM.

In the case of `C/C(=N\OCc1cncc(C(=O)O)c1)c1ccc(OCc2c(-c3ccccc3OC(F)(F)F)noc2C2CC2)c(F)c1`, the EC50 (Bile acid receptor) is reported as 728 nM.

With `C/C(=N\OCc1cc(C(=O)O)ccc1C#N)c1ccc(OCc2c(-c3ccccc3OC(F)(F)F)noc2C2CC2)cc1Cl` the Activity [1] was “Active”, the concentration at 1.5 h [2] was 56.7 ng/mL and the concentration at 4 h [3] was 3580 ng/g. For the same compound, the concentration at 8 h [4] was 8.4 ng/mL, the Activity [5] was “Active” and the Activity [6] was “Active”. The concentration at 1.5 h [7] was 4340 ng/g, the Activity [8] was “Dose-Dependent Effect” and the concentration at 4 h [9] was 45.2 ng/mL. For the same compound, the Emax at 5.5 h [10] was 0.6%, the concentration at 8 h [11] was 941 ng/g and the EC50 [12] was over 100000 nM.
